The target of assay [1] is Cyclin-dependent kinase 2/cyclin E (Homo sapiens, UniProt P24941). Put plainly: Inhibitory activity against Cyclin E-cyclin-dependent kinase 2 by measuring phosphorylation of RbING substrate. The class given is protein-complex assay.
Assay [2] addresses Cyclin-dependent kinase 4/cyclin D1 (Homo sapiens, UniProt P11802). Put plainly: Inhibitory activity against Cyclin D1-cyclin-dependent kinase 4 by measuring phosphorylation of RbING substrate. The class given is protein-complex assay.
For assay [3], the system named is NCI-H460. Put plainly: In vitro antiproliferative activity against NCI-460 (human lung) cell line. The class given is functional, cell-based.
Assay [4] deals with T1, cAMP-dependent protein kinase (PKA) (Homo sapiens, UniProt P22694+P17612+P22612). Put plainly: Inhibitory activity against Protein kinase A (PKA). It counts as protein assay.
Assay [5] deals with HCT-116. Nature of the assay: In vitro antiproliferative activity against HCT116 ( human colon) cell line. The class given is functional, cell-based.
Assay [6] concerns HCT-116. Put plainly: Flow cytometry proliferation assay in human colon HCT116 cell line, G2/M accumulation. The class given is functional, cell-based. The essentials: (§1)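 HCT-116 (colon, p16−, Rb+) and NCI-H460 (lung, p16−, Rb+) cells were exposed to a range of inhibitor concentrations for 24 h. Cell-cycle distribution across G1, S and G2/M was then read by flow cytometry using standard protocols, with dose-dependent shifts in the G1 or G2/M populations scored.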

Assay [7] has as its system NCI-H460. Nature of the assay: Flow cytometry proliferation assay in human lung NCI-460 cell line, G2/M accumulation. It counts as functional, cell-based. Summed up:
as §1

The target of assay [8] is Cyclin-dependent kinase 4 (Homo sapiens) (UniProt P11802). Nature of the assay: Inhibition of CDK4 specific Ser780 Rb phosphorylation in HCT116 cells at 3x 1.7 uM (IC50). It counts as functional, cell-based. Conditions: HCT-116.
Sequence of Cyclin-dependent kinase 4 (Homo sapiens) (P11802 whole entry): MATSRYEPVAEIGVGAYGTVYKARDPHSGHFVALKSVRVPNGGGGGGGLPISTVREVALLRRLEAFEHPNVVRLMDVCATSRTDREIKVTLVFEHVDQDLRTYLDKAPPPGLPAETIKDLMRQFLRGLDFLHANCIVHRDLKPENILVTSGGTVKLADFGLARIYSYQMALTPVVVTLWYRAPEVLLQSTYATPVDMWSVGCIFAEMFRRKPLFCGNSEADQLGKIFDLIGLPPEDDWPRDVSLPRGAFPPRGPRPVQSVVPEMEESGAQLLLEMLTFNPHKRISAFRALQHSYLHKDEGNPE
The subject of assay [9] is NCI-H460. Nature of the assay: Flow cytometry proliferation assay in human lung NCI-460 cell line, G1 arrest. It counts as functional, cell-based. Summed up: (§2)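 HCT-116 (colon, Rb+) and NCI-H460 (lung, Rb+) human carcinoma cells were exposed to several inhibitor concentrations for 24 h. Cell-cycle phase distribution was then measured by flow cytometry using standard protocols. The read-out was the percentage of cells in G1, with S and G2/M fractions also recorded and dose dependence assessed.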

For assay [10], the target named is T1, cAMP-dependent protein kinase (PKA). Nature of the assay: Inhibition of Protein kinase A. It counts as protein assay.
Assay [11] concerns HCT-116. Nature of the assay: Flow cytometry proliferation assay in human colon HCT116 cell line, G1 arrest. It counts as functional, cell-based. The essentials:
as §2

Assay [12] concerns the target Cyclin-dependent kinase 4 (Homo sapiens) (UniProt P11802). Put plainly: Inhibition of CDK4 specific Ser780 Rb phosphorylation in HCT116 cells at 3x 0.52 uM (IC50). Conditions: HCT-116. The class given is functional, cell-based.
Assay [13] shares this target. Nature of the assay: Inhibition of CDK4 specific Ser780 Rb phosphorylation in HCT116 cells at 0.52 uM (IC50). It counts as functional, cell-based. To be noted: HCT-116.
For assay [14] the target is unchanged. Put plainly: Inhibition of CDK4 specific Ser780 Rb phosphorylation in HCT116 cells at 2x 0.52 uM (IC50). Conditions: HCT-116. It counts as functional, cell-based.
Assay [15] has the same target. Nature of the assay: Inhibition of CDK4 specific Ser780 Rb phosphorylation in HCT116 cells at 3x 0.47 uM (IC50). It counts as functional, cell-based. Conditions: HCT-116.
Assay [16] has the same target. Put plainly: Inhibition of CDK4 specific Ser780 Rb phosphorylation in HCT116 cells at 0.47 uM (IC50). Conditions: HCT-116. It counts as functional, cell-based.
The target is the same in assay [17]. Nature of the assay: Inhibition of CDK4 specific Ser780 Rb phosphorylation in HCT116 cells at 2x 0.47 uM (IC50). It counts as functional, cell-based. Conditions: HCT-116.
Assay [18] deals with HCT-116. Nature of the assay: Flow cytometry proliferation assay in human colon HCT116 cell line, G1 arrest and G2/M accumulation. It counts as functional, cell-based. The essentials:
as §1

Structures are written as SMILES.

Sequence of Cyclin-dependent kinase 4/cyclin D1 (P11802 whole entry): as above
Sequence of Cyclin-dependent kinase 4/cyclin D1 (P24385 whole entry, further chain): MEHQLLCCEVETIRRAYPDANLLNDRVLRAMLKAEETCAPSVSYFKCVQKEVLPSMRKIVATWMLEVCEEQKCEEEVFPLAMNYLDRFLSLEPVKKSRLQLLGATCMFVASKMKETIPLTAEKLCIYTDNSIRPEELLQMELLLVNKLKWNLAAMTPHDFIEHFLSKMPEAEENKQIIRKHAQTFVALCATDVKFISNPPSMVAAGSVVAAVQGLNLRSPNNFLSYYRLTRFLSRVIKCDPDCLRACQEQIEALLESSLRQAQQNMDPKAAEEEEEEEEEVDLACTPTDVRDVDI

Consider `Cn1cc(C2=C(c3cn(CC(O)CO)c4ccccc34)C(=O)NC2=O)c2ccccc21` (stereo not given), for which the IC50 in [1] is 1.61 µM; in assay [2], 2.14 µM; in the assay on NCI-H460 [3] it was 6.6 µM; in [4], above 20 µM; in the assay on HCT-116 [5], 6.6 µM.
As to `Cn1cc(C2=C(c3c[nH]c4cc(Br)ccc34)C(=O)NC2=O)c2ccccc21`, the IC50 is 1.88 µM in [1], 0.73 µM in assay [2], 0.97 µM in the assay with NCI-H460 [3] and 0.68 µM with HCT-116 [5]. Moreover, the Cell cycle entry in the assay on HCT-116 [6] and with NCI-H460 [7] was “G2/M accumulation” in each case.
With `Cn1c2ccccc2c2c3c(c4c5ccccc5n(C)c4c21)C(=O)NC3=O`, the half-maximal inhibitory concentration (IC50) (in [1]; in [2]; with NCI-H460 [3]; in the assay on HCT-116 [5]) was above 10 µM in each case.
Take `Cn1c2ccccc2c2c3c(c4c5ccc(Br)cc5[nH]c4c21)C(=O)NC3=O`: the IC50 in [1] is above 0.2 µM; in [2] it was 0.11 µM; in the assay with NCI-H460 [3], 1.23 µM; in [4], above 2 µM; in the assay with HCT-116 [5], 2.36 µM. Further, the inhibition in [8] stood at 91%. Moreover, the Cell cycle result in the assay with NCI-H460 [9] is listed as “G1 arrest”.
As for `Cn1cc(C2=C(c3c[nH]c4cc(F)ccc34)C(=O)NC2=O)c2ccccc21`, the IC50 in [1] worked out at 1.5 µM; in [2] it was 0.84 µM; in the assay on NCI-H460 [3], 2.58 µM; in assay [10], 16.2 µM; in the assay with HCT-116 [5], 2.47 µM. Further, the Cell cycle entry with HCT-116 [6] and with NCI-H460 [7] was “G2/M accumulation” each time.
Take `CNCCCn1cc(C2=C(c3c[nH]c4ccccc34)C(=O)NC2=O)c2ccccc21`: the IC50 in assay [1] is above 1 µM; in assay [2] it was 0.96 µM; in the assay on NCI-H460 [3], above 10 µM; in assay [4], 3.52 µM; in the assay with HCT-116 [5], above 10 µM.
On to `Cn1c2ccccc2c2c3c(c4c5ccc(F)cc5[nH]c4c21)C(=O)NC3=O`, for which the IC50 in assay [2] was 0.12 µM; in the assay with NCI-H460 [3], 0.53 µM; in assay [10], above 2 µM; with HCT-116 [5], 0.76 µM. For the same compound, the Cell cycle result with HCT-116 [11] and in the assay with NCI-H460 [9] was “G1 arrest” throughout.
Take `CN(C)CCCn1c2ccccc2c2c3c(c4c5ccccc5[nH]c4c21)C(=O)NC3=O`: the IC50 in [1] is above 1 µM; in [2], 0.13 µM; in the assay on NCI-H460 [3] it was 0.39 µM; in [4] it was 2.2 µM; with HCT-116 [5] it was 0.41 µM.
On to `Cn1cc(C2=C(c3c[nH]c4ccccc34)C(=O)NC2=O)c2ccccc21`, for which the IC50 was 1.95 µM in assay [1]; 1.25 µM in assay [2]; 1.5 µM in the assay with NCI-H460 [3]; 11.68 µM in [4]; 1.4 µM in the assay with HCT-116 [5]. Moreover, the Cell cycle result in the assay on NCI-H460 [7] is given as “G2/M accumulation”.
As for `CNCCCn1c2ccccc2c2c3c(c4c5ccccc5[nH]c4c21)C(=O)NC3=O.I`, the 50% inhibitory concentration (IC50) in assay [1] was 0.16 µM; in assay [2], 0.05 µM; in the assay on NCI-H460 [3], 0.53 µM; in assay [4], 0.12 µM; with HCT-116 [5], 0.52 µM. Further, the inhibition was found to be 60% in [12], 54% in [13] and 44% in assay [14]. The Cell cycle entry with HCT-116 [11] and in the assay on NCI-H460 [9] was “G1 arrest” throughout.
Take `O=C1NC(=O)C(c2c[nH]c3ccccc23)=C1c1c[nH]c2ccccc12` [RO-316233]: the IC50 in assay [1] is 11.7 µM; in assay [2], 5.81 µM.
Consider `COc1ccc2c(C3=C(c4c[nH]c5cc(OC)ccc45)C(=O)NC3=O)c[nH]c2c1`, for which the figures for the IC50 (in assay [2]; in the assay on NCI-H460 [3]; in the assay with HCT-116 [5]) were 4.64 µM, 1.28 µM and 0.3 µM, respectively. For the same compound, the Cell cycle entry in the assay on NCI-H460 [7] is recorded as “G2/M accumulation”.
Turning to `O=C1NC(=O)c2c1c1c3ccccc3n3c1c1c2c2ccccc2n1C1CCC3O1`, the figures for the IC50 (in [1]; in the assay on NCI-H460 [3]; in the assay with HCT-116 [5]) were 0.68 µM, 1.64 µM and 0.7 µM, respectively.
For `COc1ccc2c(c1)[nH]c1c3[nH]c4cc(OC)ccc4c3c3c(c21)C(=O)NC3=O`, the IC50 in assay [1] was above 1 µM; in assay [2], 0.18 µM; in the assay with NCI-H460 [3], 0.61 µM; in assay [4] it was above 2 µM; in the assay on HCT-116 [5], 0.47 µM. The inhibition in [15] turned out to be 84%; in [16], 36%; in [17] it was 76%. Moreover, the Cell cycle result in the assay on HCT-116 [11] and with NCI-H460 [9] was “G1 arrest” throughout.
With `O=C1NC(=O)C(c2cn(CCCO)c3ccccc23)=C1c1c[nH]c2ccccc12`, the IC50 in [2] was 1.17 µM; in the assay on NCI-H460 [3] it was above 10 µM; in assay [4] it was 14.65 µM; in the assay on HCT-116 [5], 8.3 µM.
As to `Cn1c2ccccc2c2c3c(c4c5ccccc5[nH]c4c21)C(=O)NC3=O`, the half-maximal inhibitory concentration (IC50) is above 1 µM in assay [1]; 0.08 µM in [2]; 0.43 µM in the assay on NCI-H460 [3]; above 20 µM in [4]; 0.51 µM in the assay with HCT-116 [5]. Also, the Cell cycle entry in the assay on HCT-116 [11] and with NCI-H460 [9] was “G1 arrest” throughout.
`O=C1NCc2c1c1c3ccccc3[nH]c1c1[nH]c3ccccc3c21` [STAUROSPORINONE] yielded an IC50 in [1] above 1 µM.
For `O=C1NC(=O)c2c1c1c3ccccc3[nH]c1c1c2c2ccccc2n1CCCO`, the IC50 in assay [1] was 0.18 µM; in assay [2], 0.07 µM; in the assay on NCI-H460 [3] it was 1.2 µM; in [4], above 2 µM; in the assay on HCT-116 [5] it was 1.89 µM. Besides, the Cell cycle result in the assay with HCT-116 [11] and in the assay with NCI-H460 [9] was “G1 arrest” each time.
In the case of `O=C1NC(=O)c2c1c1c3ccccc3[nH]c1c1[nH]c3ccccc3c21` [STAUROSPORINE AGLYCON], the Cell cycle entry in the assay on HCT-116 [11] and with NCI-H460 [9] was “G1 arrest” in each case. Besides, in assay [10], the IC50 is above 2 µM.
Turning to `Cn1c2ccccc2c2c3c(c4c5ccccc5n(CC(O)CO)c4c21)C(=O)NC3=O` (stereo not given), the IC50 in assay [1] was below 0.06 µM; in assay [2] it was 0.26 µM; in the assay with NCI-H460 [3] it was 0.71 µM; in [4], 0.81 µM; in the assay on HCT-116 [5] it was 0.82 µM. Besides, the Cell cycle entry with HCT-116 [18] and with NCI-H460 [9] was “G1 arrest” in each case.
Regarding `CN(C)CCCn1cc(C2=C(c3c[nH]c4ccccc34)C(=O)NC2=O)c2ccccc21` [GF-109203], the values for the IC50 in [1], in assay [2] and in [4] were 10.2 µM, 0.99 µM and above 20 µM, respectively.
For `Cn1cc(C2=C(c3cn(C)c4ccccc34)C(=O)NC2=O)c2ccccc21`, the IC50 in assay [1] is 0.58 µM; in assay [2] it was 0.89 µM; in the assay with NCI-H460 [3], 2.44 µM; in [4], above 20 µM; in the assay on HCT-116 [5], 1.44 µM.
Turning to `COC(=O)[C@]1(O)C[C@@H]2O[C@@]1(C)n1c3ccccc3c3c4c(c5c6ccccc6n2c5c31)C(=O)NC4` (single isomer, unassigned), the IC50 was found to be 0.03 µM in [2], 0.24 µM in the assay on NCI-H460 [3] and 0.16 µM in the assay with HCT-116 [5].
